Measurements taken from ChEMBL document CHEMBL1142682, “Design, synthesis, and biological evaluation of novel potent and selective alphavbeta3/alphavbeta5 integrin dual inhibitors with improved bioavailability. Selection of the molecular core” (J Med Chem, 2005).

Columns and labels:
[1] = Area under curve for the compound was determined at infinity in mouse upon 50 mpk peroral administration; assay type: ADME; details: in vivo, po, 50 mg/kg
[2] = Area under curve for the compound was determined at infinity in mouse upon 5 mpk intravenous administration; assay type: ADME; details: in vivo, 5 mg/kg
[3] = Extension in area under curve for the compound was determined in mouse upon 50 mpk peroral administration; assay type: ADME; details: in vivo, po, 50 mg/kg
[4] = Extension in area under curve for the compound was determined in mouse upon 5 mpk intravenous administration; assay type: ADME; details: in vivo, 5 mg/kg
Integrin alpha-5/beta-1 = Integrin alpha-5/beta-1 (Homo sapiens, UniProt P05556+P08648); assay: In vitro inhibition of human alpha5-beta1 integrin binding in ELISA; assay type: protein-complex assay
Integrin alpha-5/beta-1, sequence (P05556 21-798 limits assumed): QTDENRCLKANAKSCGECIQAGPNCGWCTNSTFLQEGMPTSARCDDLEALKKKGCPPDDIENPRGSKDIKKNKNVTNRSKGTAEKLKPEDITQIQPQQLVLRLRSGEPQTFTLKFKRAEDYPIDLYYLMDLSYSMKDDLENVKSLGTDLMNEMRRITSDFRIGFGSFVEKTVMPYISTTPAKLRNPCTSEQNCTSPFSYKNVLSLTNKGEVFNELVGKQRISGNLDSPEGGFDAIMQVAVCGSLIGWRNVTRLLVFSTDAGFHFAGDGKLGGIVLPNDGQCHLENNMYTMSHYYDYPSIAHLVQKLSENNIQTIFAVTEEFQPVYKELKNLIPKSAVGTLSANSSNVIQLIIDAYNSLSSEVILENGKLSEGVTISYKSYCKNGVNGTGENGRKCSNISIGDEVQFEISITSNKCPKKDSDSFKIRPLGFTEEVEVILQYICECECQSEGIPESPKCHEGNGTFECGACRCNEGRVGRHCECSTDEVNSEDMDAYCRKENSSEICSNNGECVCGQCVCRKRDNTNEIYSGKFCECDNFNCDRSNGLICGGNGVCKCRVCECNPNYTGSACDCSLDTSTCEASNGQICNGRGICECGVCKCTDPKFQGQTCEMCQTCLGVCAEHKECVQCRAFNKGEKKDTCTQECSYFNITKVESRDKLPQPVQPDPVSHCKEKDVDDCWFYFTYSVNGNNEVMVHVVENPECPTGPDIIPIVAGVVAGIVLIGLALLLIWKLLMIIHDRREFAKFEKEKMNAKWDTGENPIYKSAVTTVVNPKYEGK
Integrin alpha-5/beta-1, sequence (P08648 42-894 limits assumed): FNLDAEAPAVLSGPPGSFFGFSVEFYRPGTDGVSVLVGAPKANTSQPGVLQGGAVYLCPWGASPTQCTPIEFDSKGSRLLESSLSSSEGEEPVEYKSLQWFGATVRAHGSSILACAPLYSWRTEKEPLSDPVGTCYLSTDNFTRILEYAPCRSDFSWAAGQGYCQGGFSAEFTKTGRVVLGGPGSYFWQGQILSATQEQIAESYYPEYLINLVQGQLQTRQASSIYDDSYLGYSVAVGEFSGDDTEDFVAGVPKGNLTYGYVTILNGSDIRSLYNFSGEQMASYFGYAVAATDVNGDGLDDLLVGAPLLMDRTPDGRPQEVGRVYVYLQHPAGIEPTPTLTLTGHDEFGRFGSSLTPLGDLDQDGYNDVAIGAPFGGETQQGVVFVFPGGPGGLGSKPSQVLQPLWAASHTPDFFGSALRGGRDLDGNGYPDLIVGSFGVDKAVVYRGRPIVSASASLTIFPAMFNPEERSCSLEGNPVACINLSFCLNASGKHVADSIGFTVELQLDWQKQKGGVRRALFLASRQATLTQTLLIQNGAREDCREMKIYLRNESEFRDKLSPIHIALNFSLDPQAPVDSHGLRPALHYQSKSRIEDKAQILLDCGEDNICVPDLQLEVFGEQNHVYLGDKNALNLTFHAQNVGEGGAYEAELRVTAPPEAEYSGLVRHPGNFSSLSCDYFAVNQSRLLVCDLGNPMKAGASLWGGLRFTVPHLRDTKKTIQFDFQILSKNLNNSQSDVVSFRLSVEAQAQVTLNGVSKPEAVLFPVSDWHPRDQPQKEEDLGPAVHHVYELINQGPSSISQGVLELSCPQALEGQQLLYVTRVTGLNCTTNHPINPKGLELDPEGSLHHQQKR
Integrin alpha-5/beta-1, sequence (P08648 895-1049 limits assumed): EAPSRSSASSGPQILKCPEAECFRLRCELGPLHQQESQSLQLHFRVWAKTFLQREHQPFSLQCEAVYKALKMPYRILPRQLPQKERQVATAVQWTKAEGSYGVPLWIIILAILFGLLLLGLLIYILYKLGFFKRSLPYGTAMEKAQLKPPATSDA
Summary of the method: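 Human α5β1 coated at 3 µg/mL; blocking and binding at 30 °C. Biotinylated human fibronectin (1 µg/mL) with compounds 0.0001-20 µM, 2 h; NeutrAvidin-HRP 1 h 30 °C, OPD read at 492 nm. % inhibition vs buffer controls averaged over three determinations; IC50 by four-parameter fit.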

Integrin alpha-V/beta-3 = Integrin alpha-V/beta-3 (Homo sapiens, UniProt P05106+P06756); assay: In vitro inhibition of human alphaV-beta3 integrin binding in ELISA; assay type: protein-complex assay
Integrin alpha-V/beta-3, sequence (P05106 27-788 limits assumed): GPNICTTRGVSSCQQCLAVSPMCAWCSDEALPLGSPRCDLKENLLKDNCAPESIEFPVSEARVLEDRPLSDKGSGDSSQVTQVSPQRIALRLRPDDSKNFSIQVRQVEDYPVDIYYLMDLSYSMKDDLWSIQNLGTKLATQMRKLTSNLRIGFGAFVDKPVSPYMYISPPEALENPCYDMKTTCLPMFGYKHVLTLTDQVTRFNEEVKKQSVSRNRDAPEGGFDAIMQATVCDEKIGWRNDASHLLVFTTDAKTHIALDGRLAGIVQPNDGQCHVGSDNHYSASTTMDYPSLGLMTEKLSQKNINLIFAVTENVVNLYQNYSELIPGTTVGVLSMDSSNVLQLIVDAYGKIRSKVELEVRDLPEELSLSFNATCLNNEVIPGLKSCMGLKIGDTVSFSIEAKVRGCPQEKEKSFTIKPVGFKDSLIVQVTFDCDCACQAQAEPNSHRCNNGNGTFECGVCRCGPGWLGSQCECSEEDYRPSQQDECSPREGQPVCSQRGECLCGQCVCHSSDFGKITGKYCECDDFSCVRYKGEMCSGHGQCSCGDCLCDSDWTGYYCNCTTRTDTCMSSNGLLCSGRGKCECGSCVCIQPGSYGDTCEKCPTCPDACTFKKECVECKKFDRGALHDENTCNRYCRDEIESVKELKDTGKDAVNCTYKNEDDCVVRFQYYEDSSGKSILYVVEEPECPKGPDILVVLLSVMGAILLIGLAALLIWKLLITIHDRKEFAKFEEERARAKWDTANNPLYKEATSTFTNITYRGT
Integrin alpha-V/beta-3, sequence (P06756 31-889 limits assumed): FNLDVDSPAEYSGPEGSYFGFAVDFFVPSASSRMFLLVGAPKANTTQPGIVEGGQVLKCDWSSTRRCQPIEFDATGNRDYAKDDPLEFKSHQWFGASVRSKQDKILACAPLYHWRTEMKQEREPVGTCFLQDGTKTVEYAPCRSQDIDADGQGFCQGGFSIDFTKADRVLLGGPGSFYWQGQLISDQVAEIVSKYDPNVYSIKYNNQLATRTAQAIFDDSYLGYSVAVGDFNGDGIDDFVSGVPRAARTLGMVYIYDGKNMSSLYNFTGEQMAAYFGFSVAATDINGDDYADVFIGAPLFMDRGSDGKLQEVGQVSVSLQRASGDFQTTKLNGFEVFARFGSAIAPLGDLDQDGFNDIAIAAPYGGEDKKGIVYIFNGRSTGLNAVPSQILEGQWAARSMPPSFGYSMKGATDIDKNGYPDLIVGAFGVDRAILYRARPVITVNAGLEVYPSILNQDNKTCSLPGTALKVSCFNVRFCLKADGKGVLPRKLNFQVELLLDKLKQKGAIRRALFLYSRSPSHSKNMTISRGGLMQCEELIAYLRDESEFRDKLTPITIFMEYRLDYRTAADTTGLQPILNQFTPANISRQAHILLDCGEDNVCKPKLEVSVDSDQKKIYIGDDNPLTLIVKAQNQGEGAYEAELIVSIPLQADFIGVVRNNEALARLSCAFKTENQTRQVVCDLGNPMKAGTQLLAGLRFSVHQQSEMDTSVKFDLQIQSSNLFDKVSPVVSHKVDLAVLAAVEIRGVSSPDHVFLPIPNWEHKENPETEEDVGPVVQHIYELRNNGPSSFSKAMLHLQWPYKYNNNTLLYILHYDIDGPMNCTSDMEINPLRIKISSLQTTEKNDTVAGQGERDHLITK
Integrin alpha-V/beta-3, sequence (P06756 891-1048 limits assumed): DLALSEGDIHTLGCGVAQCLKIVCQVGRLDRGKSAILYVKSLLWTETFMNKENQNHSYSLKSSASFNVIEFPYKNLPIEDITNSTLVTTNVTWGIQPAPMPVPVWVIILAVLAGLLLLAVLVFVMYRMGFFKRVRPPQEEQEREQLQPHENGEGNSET
Summary of the method: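 Plate-coated human αvβ3 (0.4 µg/mL) in Tris buffer with Ca, Mg, Mn; compounds 0.0001-20.0 µM with biotinylated human vitronectin (1 µg/mL), 2 h, room temperature throughout. NeutrAvidin-HRP detection, OPD read at 492 nm; % inhibition vs buffer controls from triplicate determinations, IC50 by four-parameter fit.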

Integrin alpha-V/beta-5 = Integrin alpha-V/beta-5 (Homo sapiens, UniProt P06756+P18084); assay: In vitro inhibition of human alphaV-beta5 integrin binding in ELISA; assay type: protein-complex assay
Summary of the method: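 Human αvβ5 coated at 1 µg/mL in Tris buffer with Ca, Mg, Mn; biotinylated human vitronectin (1 µg/mL) plus compounds (0.0001-20 µM) incubated 2 h, all at room temperature. NeutrAvidin-HRP, OPD development, absorbance 492 nm; IC50 from four-parameter fit of triplicate % inhibition relative to buffer controls.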

[5] = molecular target: Integrin alpha-IIb/beta-3 (Homo sapiens, UniProt P05106+P08514); assay: In vitro inhibition of human alphaIIb betaIIIa integrin binding in ELISA; assay type: protein-complex assay
Integrin alpha-IIb/beta-3, sequence (P05106 27-788 limits assumed): as the sequence (P05106 27-788 limits assumed) above
Integrin alpha-IIb/beta-3, sequence (P08514 32-887 limits assumed): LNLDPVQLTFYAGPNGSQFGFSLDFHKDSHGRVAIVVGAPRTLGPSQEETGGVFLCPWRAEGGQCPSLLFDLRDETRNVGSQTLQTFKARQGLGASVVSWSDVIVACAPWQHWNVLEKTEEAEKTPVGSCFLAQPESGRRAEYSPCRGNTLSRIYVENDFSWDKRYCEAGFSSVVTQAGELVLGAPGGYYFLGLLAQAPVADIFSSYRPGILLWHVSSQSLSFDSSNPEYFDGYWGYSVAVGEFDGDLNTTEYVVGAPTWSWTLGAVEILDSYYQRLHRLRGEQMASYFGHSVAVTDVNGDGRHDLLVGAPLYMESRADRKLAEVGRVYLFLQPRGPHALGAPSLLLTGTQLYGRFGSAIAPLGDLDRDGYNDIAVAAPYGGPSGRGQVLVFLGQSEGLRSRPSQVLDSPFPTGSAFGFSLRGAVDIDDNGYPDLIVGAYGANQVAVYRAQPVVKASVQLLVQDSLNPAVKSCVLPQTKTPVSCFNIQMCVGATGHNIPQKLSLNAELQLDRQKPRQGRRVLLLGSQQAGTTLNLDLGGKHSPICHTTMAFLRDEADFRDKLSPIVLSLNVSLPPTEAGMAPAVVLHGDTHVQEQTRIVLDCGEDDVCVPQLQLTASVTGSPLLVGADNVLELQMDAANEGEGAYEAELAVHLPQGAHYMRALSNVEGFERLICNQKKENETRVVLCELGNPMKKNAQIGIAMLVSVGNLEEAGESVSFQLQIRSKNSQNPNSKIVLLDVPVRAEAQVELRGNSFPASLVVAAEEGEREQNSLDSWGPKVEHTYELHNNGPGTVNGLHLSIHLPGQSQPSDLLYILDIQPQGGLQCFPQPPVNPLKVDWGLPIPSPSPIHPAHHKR
Integrin alpha-IIb/beta-3, sequence (P08514 891-1039 limits assumed): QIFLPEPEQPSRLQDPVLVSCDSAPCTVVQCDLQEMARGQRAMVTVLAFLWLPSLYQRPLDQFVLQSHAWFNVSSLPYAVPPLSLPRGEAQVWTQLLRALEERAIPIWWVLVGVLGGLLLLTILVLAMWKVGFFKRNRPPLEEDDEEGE
Summary of the method: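 Immobilized human fibrinogen (10 µg/mL coat, overnight 4 °C, Tris/Ca buffer pH 7.5) bound by human GPIIbIIIa (40 µg/mL) with compounds 0.027-20.0 µM, 1 h 37 °C; bound receptor detected with anti-GPIIbIIIa mAb then HRP anti-mouse IgG, OPD development, A492. % inhibition vs buffer controls, mean of three determinations; IC50 by four-parameter fit.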

Caco-2 = assay: In vitro CACO-2 cell permeability potency was determined; assay type: functional, cell-based; details: Homo sapiens
[6] = Half life in mouse upon 50 mpk peroral administration; assay type: ADME, organism-based; details: in vivo, po, 50 mg/kg
[7] = Half life in mouse upon 5 mpk intravenous administration; assay type: ADME, organism-based; details: in vivo, 5 mg/kg
[8] = Mean residence time for the compound was determined in mouse upon 5 mpk intravenous administration; assay type: ADME, organism-based; details: in vivo, 5 mg/kg
[9] = Maximum time required to reach maximum plasma concentration in mouse upon 50 mpk peroral administration (n=3); Range = 0.25-0.50 hr; assay type: ADME, organism-based; details: po, 50 mg/kg
[10] = Apparent volume of distribution during the terminal phase was determined in mouse upon 5 mpk intravenous administration; assay type: ADME, organism-based; details: in vivo, 5 mg/kg, read-out: Vz
[11] = Maximum clearance in mouse upon 5 mpk intravenous administration; assay type: ADME, organism-based; details: in vivo, 5 mg/kg
[12] = Oral bioavailability in mouse (dose 50 mg/kg); assay type: ADME, organism-based; details: in vivo
[13] = Maximum concentration in mouse plasma upon 50 mpk peroral administration (n=3); assay type: ADME, organism-based; parameters: dose 50 mpk, route oral; details: po, 50 mg/kg

Compound	AUC inf [1] [ng·h/mL]	AUC inf [2] [ng·h/mL]	Ext AUC [3] [%]	Ext AUC [4] [%]	IC50 (Integrin alpha-5/beta-1) [nM]	IC50 (Integrin alpha-V/beta-3) [nM]	IC50 (Integrin alpha-V/beta-5) [nM]	IC50 [5] [nM]	Permeability (Caco-2) [AB cm/s]	half-life [6] [min]	half-life [7] [min]	MRT [8] [min]	Tmax [9] [min]	Vd [10] [L/kg]	clearance [11] [mL/min/kg]	bioavailability [12] [%]	Cmax [13] [ng/mL]
CNc1cccc(CCOc2ccc3c(ccn3CCC(=O)O)c2)n1	64000	7100	7	3	15000	49	210	> 20000	6e-06	143	93.6	103	30	1.58	11.7	90	38300
CNc1cccc(CCOc2ccc3c(CCC(=O)O)coc3c2)n1	14600	1280	1	2	> 20000	33	420	> 20000	1.7e-05	115	5.4	6.6	30	0.5	65.1	114	16200
O=C(O)CCn1ccc2cc(OCCCNc3ccccn3)ccc21	–	–	–	–	> 20000	470	2.5	> 20000	6e-06	–	–	–	–	–	–	–	–
CNc1cccc(CCOc2ccc3c(CCC(=O)O)csc3c2)n1	36700	5040	5	1	7800	30	140	> 20000	1.6e-05	140	44.4	33.6	30	1.05	16.5	73	27500
